# ABHD5 PLIN5 PPI: ABHD5-PLIN5 protein interaction inhibition | Q00G26+Q8WTS1 | AID 602281 | 360,000 tested, 0.78% active | Split G. princeps luciferase complementation, luminescence, 4 h | inhibition, % at 4 µM;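 active = inhibition above the mean inhibition across every tested compound plus 3 SD, cut at about 22% in these data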;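 also: 0% = DMSO only wells and the 100% control is not disclosed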
# HKDC1 inh: inhibitors of human hexokinase HKDC1; Q2TB90; recombinant HKDC1, G6PDH/diaphorase resazurin coupled fluorescence; inhibition, % at 20 µM; 340,000 tested, 0.16% active;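 active = inhibition above about 35% when tested at 20 µM, limit read from the data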;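 also: plate controls were DMSO wells with enzyme for no effect and DMSO wells lacking enzyme for full effect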
#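 Material – in-house recombinant HK5 (HKDC1) enzyme · Quantity – HKDC1 at 5 µg/mL · Buffer or medium – pH 8.0 Tris buffer with 10 mM MgCl2 · Reagent – glucose with 1 mM ATP · Dosing – single 20 µM dose · Times – reaction time 90 min, room temperature, protected from light · Technique – resorufin fluorescence at 613 nm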
# Granule exo inh: lytic granule exocytosis inhibition | TALL-104 LAMP-1 surface exposure, flow cytometry; cells stimulated with thapsigargin and PMA | inhibition, % at 10 µM | 360,000 tested, 0.66% active | AID 651702;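 active = inhibition above about 55%, limit read from the data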
# PfG6PD inh: PfG6PD (Plasmodium falciparum) enzyme inhibition | PfGluPho enzyme, NADPH resazurin-diaphorase fluorescence | inhibition, % at 20 µM | 350,000 tested, 0.78% active | AID 504690;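 active = inhibition reaching at least a set limit at 20 µM in the primary screen, cut at about 59% in these data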;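 also: 0% = DMSO wells with substrate and 100% = DMSO wells lacking glucose-6-phosphate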
# Granule exo CP1: lytic granule exocytosis inhibition. inhibition, % at 10 µM. shares compounds with Granule exo inh. 1,500 tested, 11% active. TALL-104 cells, LAMP-1 externalization, flow cytometry; stimulated with PMA plus thapsigargin. AID 651954; in the data active = inhibition above about 60%;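 also: 0% = stimulated vehicle wells and 100% = unstimulated wells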
# Numbers without * were called inactive; nt = not tested or not shown. An excerpt weighted towards active compounds, which were near 2.2% of everything screened.
SMILES,ABHD5 PLIN5 PPI,HKDC1 inh,Granule exo inh,PfG6PD inh,Granule exo CP1
c1ccc(Cn2c[n+](Cc3ccccc3)c3ccccc32)cc1,-12.9,3.1,26.2,-9.3,nt
COc1cc(NC(=O)c2cc(OC)c(OC)c(OC)c2)c2ncccc2c1,14.2,6.4,93.5*,11.7,25.0
CC(C)NC(=O)c1ccccc1NS(=O)(=O)c1ccc(Br)s1,6.7,-1.5,59.3*,-12.5,-12.8
CCOC(=O)C1=C(CCc2ccccc2)NC(=O)NC1c1cccc([N+](=O)[O-])c1 (stereo not given),-4.1,-0.5,94.2*,2.0,-13.9
COc1ccc(-c2cn[nH]c2-c2ccc(OCc3ccccc3)cc2O)cc1OC,2.9,15.0,64.2*,-40.0,-3.9
COc1ccc(CN(C)C(c2ccccc2)c2nnnn2-c2ccccc2C)c(OC)c1C (stereo not given),0.7,3.4,1.4,-1.6,nt
O=C(Nc1cccc2cccnc12)c1ccccc1Cl,-5.7,2.7,0.1,-6.0,nt
CN1CCc2c(sc(/N=C/c3c[nH]c4ccccc34)c2C#N)C1,2.1,4.3,-4.7,28.7,nt
C=C(C)COc1ccc(-c2[nH]ncc2-c2ccccc2)c(O)c1,-22.9,-7.1,85.1*,2.8,4.1
Cc1cc(N2CCN(Cc3nc(-c4ccc(Cl)cc4)oc3C)CC2)cc(C)n1,18.7,-2.3,4.8,-4.5,nt
COc1ccc(Nc2ccc(Nc3ccc(OC)cc3)nn2)cc1,1.8,8.3,0.6,-0.2,nt
CCOc1ccc2c(c1)C(C)=CC(C)(C)N2S(=O)(=O)c1ccc(NC(C)=O)cc1,-4.1,-1.4,69.0*,10.7,-12.3
CN(C(=O)c1cccc(NC(=O)Cc2ccc(NC(=O)C3CCN(C(=O)C4CCC4)CC3)cc2)c1)C1CCCCC1,-0.4,-4.3,58.4*,-6.2,-12.9
Cn1nc(C(F)(F)F)c(CO)c1Sc1ccc(F)cc1,1.8,-7.3,0.4,-6.8,nt
COc1ccc(-c2cn[nH]c2-c2ccc(OCc3ccc(F)cc3)cc2O)cc1OC,-5.0,-5.5,19.1,4.9,nt
COc1cccc(/C=C2\C(=O)C(=O)c3ccccc32)c1,-7.7,16.2,7.4,13.0,nt
CCOC(=O)C1=C(C)N(c2ccccc2)C(=O)C1,0.8,-11.3,100.1*,2.0,-14.4
COc1ccc2noc3c2c1C(=O)c1ccccc1-3,-1.3,24.1,88.3*,57.2,23.3
O=C(Cc1cccc(NC(=O)C2CCN(C(=O)C3CCC3)CC2)c1)Nc1cccc(C(=O)N2CCCC2)c1,12.7,0.6,-0.7,-9.8,nt
CCC(=O)Nc1cccc(NC(=O)c2cc3ccccc3o2)c1,-5.3,0.1,-1.4,40.0,nt
COc1cccc(C2=CC(=O)CC(c3ccco3)C2)c1 (stereo not given),8.5,3.6,2.3,2.1,nt
O=C(Nc1cccc2nsnc12)c1ccc(-c2cccc(Cl)c2)o1,13.8,8.0,91.8*,53.2,-6.2
O=C(Nc1cccc(C(=O)N2CCCCC2)c1)c1ccccc1Br,1.2,3.6,-0.5,-1.0,nt
CCOc1cc(CNC(C)(C)CO)cc(Br)c1OCc1ccc(Cl)cc1Cl,17.4,17.5,66.5*,16.1,35.4
CCOc1ccc(C(=O)OC(C)C(=O)N2CCN(Cc3ccccc3)CC2)cc1 (stereo not given),-0.3,-6.7,4.6,5.5,nt
SMILES,ABHD5 PLIN5 PPI,HKDC1 inh,Granule exo inh,PfG6PD inh,Granule exo CP1
Cc1ccc(NC(=O)NNS(=O)(=O)c2ccc(Br)cc2)cc1,1.7,-3.9,0.1,-3.7,nt
Clc1ccc(C2Nc3cccc4cccc(c34)N2)c(Cl)c1,13.0,13.3,73.6*,33.7,7.4
CCc1nc2ccc(C(=O)NC3CCN(Cc4ccccc4)CC3)cn2c1N(C)Cc1cc2ccccc2s1,12.5,nt,59.4*,nt,65.3*
COc1ccc(C=C2NC(=S)NC2=O)cc1,-6.4,-2.9,-2.9,-1.4,nt
CCc1ccc(NC(=O)CSc2nc3ccccc3c(=O)n2CCCN2CCC(C)CC2)cc1,10.1,2.8,86.7*,4.7,17.3
CSc1ccccc1NC(=O)CSc1n[nH]c(N)n1,-0.5,-1.7,-0.4,-2.1,nt
COc1ccc(C(O)(CCN2CCCCC2)C2CCCCC2)cc1 (stereo not given),-2.9,-4.7,75.2*,6.0,-12.0
